MrgX1 antag – antagonists of human MrgX1 receptor, primary screen, HEK293 cells, Fluo-4 calcium flux; Mas-related G-protein coupled receptor member X1 (Homo sapiens), Q96LB2; BAM8-22 antagonism; hits give low values; B-score at 10 µM; 310,000 compounds, 1.3% hits;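 active = calcium-response B-score plate-corrected more than 3 library SD below zero, starting fluorescence within 5 deviations, no agonist response on first addition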;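 also: peak minus trough fluorescence over baseline after final BAM8-22 challenge near maximal dose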
Target sequence (Q96LB2 whole entry, looked up): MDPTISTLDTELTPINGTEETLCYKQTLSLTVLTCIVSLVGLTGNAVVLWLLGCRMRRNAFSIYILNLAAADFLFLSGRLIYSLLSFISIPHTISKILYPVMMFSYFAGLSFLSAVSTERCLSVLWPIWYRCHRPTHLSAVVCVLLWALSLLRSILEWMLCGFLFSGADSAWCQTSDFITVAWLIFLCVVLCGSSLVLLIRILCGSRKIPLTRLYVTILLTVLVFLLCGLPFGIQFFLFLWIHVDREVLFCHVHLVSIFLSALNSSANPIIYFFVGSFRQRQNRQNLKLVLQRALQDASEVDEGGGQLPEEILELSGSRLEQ
MrgX1 PAM – positive allosteric modulators of MrgX1, primary screen, HEK293 cells, Fluo-4 calcium flux | Mas-related G-protein coupled receptor member X1 (Homo sapiens), Q96LB2 | FDSS; hits give high values | B-score at 10 µM | 310,000 compounds, 0.63% hits | AID 588675, 2011;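 active = plate-corrected calcium response at least 3 library SD above typical, normal starting fluorescence, not activating the receptor alone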;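 also: compound read alongside a low EC10 to EC30 dose of BAM8-22 agonist; peak minus trough fluorescence over baseline measured at the second addition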
RGS4 block – RGS4 inhibitors, primary screen, cell-based, HEK293 M3R inducible RGS4, calcium flux | Fluo-4 calcium flux; hits give high values; triggered by carbachol at its EC20 | AID 463165, 2010 | 310,000 compounds, 0.45% hits | B-score at 10 µM | Regulator of G-protein signaling 4 (Homo sapiens), P49798;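 active = B-score, a plate-corrected calcium signal, over three deviations above library mean, with baseline fluorescence within five deviations of library mean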;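 also: RGS4 expression induced by doxycycline in cells with stable M3 receptor; B-score is computed from the integrated fluorescence ratio over baseline after carbachol; higher B-score means a larger calcium signal and so more RGS4 inhibition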
Target sequence (P49798 whole entry, looked up): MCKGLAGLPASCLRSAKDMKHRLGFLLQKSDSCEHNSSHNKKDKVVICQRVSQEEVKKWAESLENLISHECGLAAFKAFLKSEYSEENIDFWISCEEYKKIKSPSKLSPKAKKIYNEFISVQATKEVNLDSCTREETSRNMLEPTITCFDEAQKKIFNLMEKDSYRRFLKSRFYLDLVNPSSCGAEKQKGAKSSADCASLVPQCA
MrgX1 ag – agonists of human MrgX1 receptor, primary screen, HEK293 cells, Fluo-4 calcium flux | 310,000 compounds, 0.44% hits | B-score at 10 µM | Fluo-4 calcium fluorescence, agonist mode; hits give high values;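 active = calcium response B-score plate-corrected fluorescence ratio at least 3 library SD, with starting fluorescence B-score inside 5 SD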
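Test system: HEK293 cells stably expressing human MrgX1 receptor; Input: fifteen thousand cells per well; Dosing: compound delivered in addition one of three; Schedule: overnight seeding, then 1 h dark dye loading; Technique: Fluo-4 NW calcium fluorescence; Measure: B-scored fluorescence response ratio; Controls: positive and negative controls per plate.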
RGS4 act – RGS4 potentiators or activators, primary screen, cell-based, HEK293 M3R inducible RGS4, calcium flux. carbachol calcium flux Fluo4; hits give low values. B-score at 10 µM. 310,000 compounds, 0.92% hits. AID 463111, 2010;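 active = B-score of the integrated calcium signal more than 4 SD below the library mean, with starting fluorescence not abnormally high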;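 also: negative B-score means reduced calcium response which marks RGS4 activation or potentiation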
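System – HEK293 FlpIn-TREx cells, stable M3R, doxycycline-inducible RGS4 · Reagent – ECmax carbachol challenge · Times – compound preincubation 20 min at room temperature before agonist · Technique – Fluo4 fluorescence kinetic imaging of calcium · Measure – B score of integrated Fluo4 ratio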
Each line names hits and unclear results; the compound was inactive in the other large screens. Rows were chosen to be rich in hits. Some 3.5% of all compounds tested hit in one or more screens of this group.

CCOC(=O)Nc1ccc2c(c1)N(C(=O)CCN(CC)CC)c1ccccc1S2=O (configuration not stated)	MrgX1 ag 30
CCCn1c(=O)c(C(=O)NCCc2ccc(OC)cc2)c(O)c2ccccc21	MrgX1 PAM 7
CCOC(=O)COc1ccccc1/C=N\NC(=O)c1cc2c(ccc3ccccc32)o1	RGS4 act -8.8
Cc1ncc(CO)c2c1Oc1nc(-c3ccccc3)nc(SCC(=O)N(C)c3ccccc3)c1C2	MrgX1 PAM 10.1, RGS4 act -8.12
CCNc1ccc(Br)cc(C(=O)/C=C/c2c(Cl)cccc2Cl)c1=O	MrgX1 antag -4.6
O=C(Nc1ccncc1)c1ccc2c(c1)S(=O)(=O)c1ccccc1C2=O	none
O=c1c2ccccc2nc2n1CC/C2=C\N1CCN(c2ccc([N+](=O)[O-])cc2)CC1	none
O=C(N/N=C/c1cc(Br)c(Br)o1)c1cccnc1	MrgX1 antag -6
CCN(CC)c1ccc(S(=O)(=O)N2CCOCC2)cc1NC(=O)CSc1nnc(N)s1	none
CC1CCCCN1C(=O)CSc1nc(C2CC2)nc2c1cnn2-c1ccccc1 (configuration not stated)	RGS4 act -6.96
CSc1ccc(CN(C)C(=O)c2cccc(S(=O)(=O)NCc3ccccc3)c2)cc1	MrgX1 antag -5.06
OCCC1CN(Cc2ccc3cccc(F)c3n2)CCN1Cc1ccccc1 (configuration not stated)	none
Cc1cc(/C=C(/C#N)c2nc3ccccc3[nH]2)c(C)n1-c1cccc([N+](=O)[O-])c1	RGS4 act -7.1
Cc1ccc(S(=O)(=O)N2[C@@H](c3ccccc3F)C(C(=O)O)=CC[C@H]2c2ccc(Cl)c(Cl)c2)cc1	MrgX1 PAM 12 (no result: RGS4 block, RGS4 act)
CCOc1ccc(-c2n[nH]c(=S)c3ccccc23)cc1	none
CC1CCN(Cc2ccc(NC(=O)C3CCN(c4nnc(-n5cccc5)s4)CC3)cc2)CC1	RGS4 act -8.2
O=c1[nH]c(S)c(/C=C2\C=Nc3ccccc32)s1	MrgX1 antag -5.4
O=C(O)c1ccc(CSc2nc(-c3ccc(Cl)cc3)cc(C(F)(F)F)n2)cc1	RGS4 act -7.51
O=C(CCCN1C(=O)C(c2ccccc2)Oc2cccnc21)NCc1ccccc1F (configuration not stated)	none
Cc1ccc(/C([O-])=C(/C(=S)NCc2ccco2)[n+]2ccccc2)cc1	RGS4 block 4.7
Cc1cc(C)cc(NC(=O)C(OC(=O)c2ccc([N+](=O)[O-])o2)c2ccccc2)c1 (configuration not stated)	MrgX1 antag -6.63
CCN(NC(=O)C(O)(c1ccc(F)cc1)c1ccc(F)cc1)C(=O)c1ccccc1	MrgX1 antag -5.8
COc1cc(OC)c(/C=C2\SC(=O)N(CC(=O)Nc3ccccc3F)C2=O)c(OC)c1	none
CCCOc1cccc(C2C(C(=O)c3ccc(C)o3)=C(O)C(=O)N2c2nc(C)c(C(C)=O)s2)c1 (configuration not stated)	none
CCCn1c(O)c(N=Nc2ccc3ccccc3n2)c2ccccc21	MrgX1 antag -4.8
COc1ccc(C2CC2C(C)=O)cc1 (configuration not stated)	MrgX1 ag 30.3
O=[N+]([O-])c1ccc(S(=O)(=O)N2CCN(C3CCN(Cc4ccccc4)CC3)CC2)cc1	RGS4 act -7.5
CCOc1ccc2nc(N3CCC(C(=O)N4CCN(c5ncccn5)CC4)CC3)sc2c1	MrgX1 antag -8.08
COc1ccccc1CNC(=O)C1CCN(S(=O)(=O)c2ccc3c(c2)C(C)(C)C(=O)N3C)CC1	none
COc1cc(C2/C(=C(\O)c3ccc4c(c3)OCCO4)C(=O)C(=O)N2Cc2ccco2)cc(OC)c1OC (configuration not stated)	none
O=C(Cn1cnc([N+](=O)[O-])c1)c1ccc(F)cc1	MrgX1 PAM 11
N#CC1=C(N)SC(N)=C(C#N)C1c1ccoc1	MrgX1 ag 37.4
CCOc1nc(C)ccc1-c1noc(-c2cccnc2)n1	none
C#CCOCCOCCOCCNc1nc(N2CCN(C(=O)CCCCCCCCCCNC(=O)[C@H](CCCCN)n3cc(C[C@@H](C)CC)nn3)CC2)nc(N2CCN(C(=O)CCCCCCCCCCNC(=O)[C@H](CCCN=C(N)N)n3cc(C[C@@H](C)CC)nn3)CC2)n1	MrgX1 ag 35 (no result: RGS4 block, RGS4 act)
CCc1noc(C)c1C(=O)NNC(=O)COc1ccc(C)c(C)c1	none
Cc1cc(NC(=O)CSc2nnc(N)s2)c([N+](=O)[O-])cc1C	MrgX1 antag -7
COc1cc(C(C)=O)ccc1OCC(O)CNCC(O)c1ccccc1 (configuration not stated)	none
CCCn1c(=O)c(C(=O)NNC(=O)c2ccc(Cl)cc2Cl)c(O)c2ccccc21	MrgX1 ag 38
CC(C)c1ccc(C(=O)N2CCN(c3cnn(C)c(=O)c3Cl)CC2)cc1	none
CC(=O)c1ccc(-n2cc(-c3ccc(C(C)(C)C)cc3)[n+]3c2SCCC3)cc1	RGS4 act -9.6
Cc1cccc(NC(=S)N2CCN(c3ccccc3F)CC2)c1C	none
CCOC(=O)c1c(C)n(-c2ccc(C)cc2)c2c(C(C(C)=O)C(=O)O)c(Br)c(O)c(O)c12 (configuration not stated)	none
CC(C(=O)NCCN1C(=O)S/C(=C\c2cccs2)C1=O)N1C(=O)c2ccccc2C1=O (configuration not stated)	none
O=c1c2ccccc2nc(COc2ccccc2)n1/N=C/c1ccc(O)cc1O	RGS4 act -7.81
CCCCNC(=O)/C(=C/c1ccco1)NC(=O)c1ccco1	none
CCOC(=O)CC(=O)CSc1nc(C)cc(-c2cccnc2)c1C#N	none
CCOC(=O)c1c(NC(=O)CN2CCOCC2)sc2c1CCCC2=O	none
c1cc2c(cc1CN1CCN(C3CCCCCC3)CC1)OCO2	RGS4 act -7.6
O/C(=C\c1nc2ccccc2nc1/C=C(\O)c1ccccc1)c1ccccc1	MrgX1 PAM 14
CCN(CC)C1CCN(C(=O)c2cc(COc3ccc(F)cc3Cl)on2)C1 (configuration not stated)	RGS4 act -7.03
Fc1ccccc1-c1nc2c(s1)CCc1onc(-c3ccc(Br)cc3)c1-2	MrgX1 antag -5.4
Cc1ccc(-n2nc3c(=O)n(CCCC(=O)NCc4ccccc4Cl)nc(C)c3c2C)cc1	MrgX1 antag -6.5
Cc1ccc(OCC(=O)N2CCN(c3nnc(-c4ccc(C)cc4)c4ccccc34)CC2)cc1	none
O=C(NCC1CCCN1S(=O)(=O)c1cccs1)C(=O)Nc1ccccc1Cl (configuration not stated)	none
COc1ccc2cc(C(C)C(=O)N3CCC(C(N)=O)CC3)ccc2c1 (configuration not stated)	none
CCN(CC(=O)NC(C)C)C(=O)C(CCSC)NC(=O)c1ccccc1OC (configuration not stated)	none
CCOC(=O)C1=C(CN2CCN(C(=O)c3ccco3)CC2)NC(=O)NC1c1ccc(Cl)cc1 (configuration not stated)	none
CCC1CCCCN1CCCNC(=O)C1CCC(CNS(=O)(=O)c2c(C)cc(C)cc2C)CC1 (configuration not stated)	none
CN(CC(=O)NCc1ccccc1Cl)S(=O)(=O)c1cccs1	none
c1ccc(Nc2ncnc3[nH]ncc23)cc1	none
CCCCCCCCCCCCCCCC[n+]1cccc(C(=O)N(CC)CC)c1	RGS4 act -9.91
Cc1cccc(C)c1NC(=O)COC(=O)c1cccc2c1C(=O)c1ccccc1C2=O	none
CCNc1nc(CN2CCCCC2)nc2scc(-c3ccccc3)c12	RGS4 act -7.2
O=C(O)CCC(=O)Nc1ccc(Br)cc1C(=O)c1ccc(Cl)cc1	none
